Assay: Acidity
Format: physicochemical
Conditions: aqueous 0.15 M KCl, with or without methanol cosolvent
Method in brief: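 Potentiometric titrations in 0.15 M KCl, titrated with 0.5 M HCl and KOH over pH 2.0–12.0. Samples were ≤0.5 mg and run in triplicate. Standard deviation came from fitting all three replicates. For water-insoluble compounds, methanol was added and the apparent psKa was extrapolated to aqueous pKa by the Yasuda–Shedlovsky procedure.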

pKa | Structure (SMILES)
7.44 | CONC(=O)c1nsc2ccccc12 [Compound 3a, O-Methyl 1,2-benzisothiazole-3-hydroxamic acid]
7.21 | CONC(=O)c1nc2ccccc2[nH]1 [Compound 2a, O-methyl benzimidazole-2-hydroxamic acid]
8.43 | CONC(=O)c1n[nH]c2ccccc12 [Compound 1a, O-methyl indazole-3-hydroxamic acid]
6.34 | CONC(=O)c1nc2ccccc2s1 [Compound 4a, O-methyl benzothiazole-2-hydroxamic acid]
